Series [1] deals with Rattus norvegicus. Kind of series: Volume of distribution at steady state in Sprague-Dawley rat at 15 mg/kg, iv. Format: ADME, organism-based. The arrangement: dose 15 mg/kg, route intravenous. Conditions: in vivo. In a few lines:
(§1)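 CMS in 0.9% NaCl, 15 mg/kg, was given as an i.v. bolus through a femoral vein catheter to fasted male Sprague-Dawley rats (n=6). Arterial plasma was drawn at 0–180 min. CMS (measured as colistin after acid hydrolysis) and colistin were quantified by LC-MS/MS. Individual noncompartmental analysis; Vss = dose × AUMC / AUC².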

The subject of series [2] is Rattus norvegicus. As to the kind of experiment: Half life in Sprague-Dawley rat at 15 mg/kg, iv. More on the design: dose 15 mg/kg, route intravenous. Conditions: in vivo. It is filed as ADME, organism-based. In a few lines: as §1
Series [3] concerns Rattus norvegicus. As to the kind of experiment: Half life in Sprague-Dawley rat assessed as Colistin level at 15 mg/kg, iv. Conditions: in vivo. It is filed as ADME, organism-based. More on the design: dose 15 mg/kg, route intravenous. In a few lines:
as §1

Series [4] relates to Rattus norvegicus. Kind of series: AUC in Sprague-Dawley rat at 15 mg/kg, iv. It is filed as ADME, organism-based, Plasma. Conditions: in vivo. More on the design: dose 15 mg/kg, route intravenous. In a few lines:
as §1

Series [5] deals with Rattus norvegicus. As to the kind of experiment: AUC in Sprague-Dawley rat assessed as Colistin level at 15 mg/kg, iv. Format: ADME, organism-based, Plasma. More on the design: dose 15 mg/kg, route intravenous. Conditions: in vivo. The method, boiled down: as §1
For series [6], the system named is Rattus norvegicus. Kind of series: Half life in Sprague-Dawley rat at 15 mg/kg administered via intratracheal nebulization. It is filed as ADME, organism-based. The arrangement: dose 15 mg/kg, route endotracheal. Conditions: in vivo, inhaled_or_intranasal. In a few lines:
(§2)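 Male Sprague-Dawley rats (280–350 g) were fasted 12 h, with a femoral catheter implanted the day before. Under isoflurane, 100 µl of CMS at 50 mg/ml in 0.4% NaCl (15 mg/kg) was sprayed intratracheally with a MicroSprayer (n=5). Arterial plasma was sampled from 0 to 300 min. CMS (after sulfuric acid hydrolysis) and colistin were measured by LC-MS/MS. Noncompartmental analysis: trapezoidal AUC, terminal log-linear half-life.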

Series [7] relates to Rattus norvegicus. As to the kind of experiment: Half life in Sprague-Dawley rat assessed as Colistin level at 15 mg/kg administered via intratracheal nebulization. Format: ADME, organism-based. More on the design: dose 15 mg/kg, route endotracheal. Conditions: in vivo, inhaled_or_intranasal. In a few lines:
as §2

The subject of series [8] is Rattus norvegicus. As to the kind of experiment: AUC in Sprague-Dawley rat at 15 mg/kg administered via intratracheal nebulization. It is filed as ADME, organism-based, Plasma. Conditions: in vivo, inhaled_or_intranasal. More on the design: dose 15 mg/kg, route endotracheal. The method, boiled down:
as §2

Series [9] concerns Rattus norvegicus. Kind of series: AUC in Sprague-Dawley rat assessed as Colistin level at 15 mg/kg administered via intratracheal nebulization. Format: ADME, organism-based, Plasma. More on the design: dose 15 mg/kg, route endotracheal. Conditions: in vivo, inhaled_or_intranasal. The method, boiled down: as §2
The test system of series [10] is Rattus norvegicus. As to the kind of experiment: Cmax in Sprague-Dawley rat at 15 mg/kg administered via intratracheal nebulization. Format: ADME, organism-based. The arrangement: dose 15 mg/kg, route endotracheal. Conditions: in vivo, inhaled_or_intranasal. The method, boiled down: as §2
Series [11] concerns Rattus norvegicus. As to the kind of experiment: Bioavailability in Sprague-Dawley rat at 15 mg/kg administered via intratracheal nebulization. Format: ADME, organism-based. Conditions: in vivo, inhaled_or_intranasal. The method, boiled down:
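CMS bioavailability after intratracheal nebulization in rats (15 mg/kg) was taken as the mean CMS plasma AUC after nebulization divided by the mean CMS AUC after i.v. dosing at the same dose. It is reported as an average value.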

Sequence COLISTIMETHATE SODIUM had a Vdss with Rattus norvegicus [1] of 0.33 L/kg. The t1/2 with Rattus norvegicus [2] is recorded as 22 min; with Rattus norvegicus [3] it was 35.5 min; with Rattus norvegicus [6], 21 min; in the series with Rattus norvegicus [7], 63.6 min. In addition, the area under the curve (AUC) came out at 1079 µg·min/mL with Rattus norvegicus [4], 160 µg·min/mL in the series with Rattus norvegicus [5], 756 µg·min/mL in the series on Rattus norvegicus [8] and 607 µg·min/mL in the series with Rattus norvegicus [9]. Moreover, in the series with Rattus norvegicus [10], the peak concentration (Cmax) is 5600 ng/mL. The sequence further registered a F in the series on Rattus norvegicus [11] of 70%.

For the origin of these results see ChEMBL document CHEMBL1687762, “Aerosol therapy with colistin methanesulfonate: a biopharmaceutical issue illustrated in rats” (Antimicrob Agents Chemother, 2010).
